Test results reported in ChEMBL document CHEMBL4229380, “Arylureas derived from colchicine: Enhancement of colchicine oncogene downregulation activity” (Eur J Med Chem, 2018).

How the values were obtained:
HT-29 [1] = experiment: Antiproliferative activity against human HT-29 cells after 2 days by MTT assay; assay type: functional, cell-based; settings: HT-29, 48 h
In short: (§1)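 Cells (5×10^3 per well) in DMEM with 10% FBS, glucose, glutamine and antibiotics were exposed to serial dilutions (stocks in DMSO) for 2 days at 37 °C, 5% CO2. MTT was added for 3 h, formazan was dissolved in DMSO and absorbance read at 490 nm. Viability was taken as % of untreated cells. IC50 was read graphically from three independent experiments.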

MCF7 = experiment: Antiproliferative activity against human MCF7 cells after 2 days by MTT assay; assay type: functional, cell-based; settings: MCF7, 48 h; in short: as §1
HeLa = experiment: Antiproliferative activity against human HeLa cells after 2 days by MTT assay; assay type: functional, cell-based; settings: 48 h; in short: as §1
HEK293 = experiment: Antiproliferative activity against human HEK293 cells after 2 days by MTT assay; assay type: cell-based; settings: HEK293, 48 h; in short: as §1
HT-29 [2] = experiment: Induction of apoptosis in human HT-29 cells assessed as viable cells at 0.5 nM after 48 hrs by Annexin V-FITC staining-based flow cytometric analysis (reference value: 82 +/- 1%); assay type: functional; settings: HT-29, 48 h, read-out: Activity
HT-29 [3] = experiment: Induction of apoptosis in human HT-29 cells assessed as apoptotic cells at 0.5 nM after 48 hrs by Annexin V-FITC staining-based flow cytometric analysis (reference value: 13 +/- 3%); assay type: functional
HT-29 [4] = experiment: Induction of apoptosis in human HT-29 cells assessed as necrotic cells at 0.5 nM after 48 hrs by Annexin V-FITC staining-based flow cytometric analysis (reference value: 2 +/- 6%); assay type: functional
HT-29 [5] = experiment: Effect on c-MYC gene expression in human HT-29 cells assessed as c-MYC level at 0.5 nM after 48 hrs by RT-qPCR analysis; assay type: functional
In short: (§2)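 HT-29 cells at 70–80% confluence were seeded at 1.5×10^5 per well and left 24 h, then treated 48 h, with DMSO as control. Total RNA was extracted and VEGF-A, c-Myc and hTERT were quantified by TaqMan qPCR, normalized to β-actin and to living cell number. Results are % expression versus control, at least three measurements.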

HT-29 [6] = experiment: Effect on hTERT gene expression in human HT-29 cells assessed as hTERT level at 0.5 nM after 48 hrs by RT-qPCR analysis; assay type: functional; in short: as §2
HT-29 [7] = experiment: Effect on VEGF gene expression in human HT-29 cells assessed as VEGF level at 0.5 nM after 48 hrs by RT-qPCR analysis; assay type: functional; in short: as §2
HT-29 [8] = experiment: Effect on c-MYC protein expression in human HT-29 cells assessed as c-MYC level at 0.5 nM after 48 hrs by ELISA; assay type: functional
In short: (§3)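 HT-29 cells (1.5×10^5 per well, 24 h pre-culture) were treated 48 h and washed in PBS. They were lysed in Tris pH 7.4 buffer with detergents, phosphatase inhibitors, PMSF and protease inhibitors. Lysates were adjusted to 200 µg/mL protein (Bradford) and total c-Myc or VEGFR-2 was measured by sandwich ELISA kit. Values are % of DMSO control, ≥3 measurements.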

HT-29 [9] = experiment: Effect on VEGFR2 protein expression in human HT-29 cells assessed as VEGFR2 level at 0.5 nM after 48 hrs by ELISA; assay type: functional; in short: as §3
HT-29 [10] = experiment: Effect on VEGF protein expression in human HT-29 cells assessed as secreted VEGF level in culture media at 0.5 nM after 48 hrs by ELISA
HT-29 [11] = experiment: Induction of apoptosis in human HT-29 cells assessed as viable cells at 500 nM after 48 hrs by Annexin V-FITC staining-based flow cytometric analysis (reference value: 82 +/- 1%); assay type: functional; settings: HT-29, 48 h, read-out: Activity
HT-29 [12] = experiment: Induction of apoptosis in human HT-29 cells assessed as apoptotic cells at 500 nM after 48 hrs by Annexin V-FITC staining-based flow cytometric analysis (reference value: 13 +/- 3%); assay type: functional
HT-29 [13] = experiment: Induction of apoptosis in human HT-29 cells assessed as necrotic cells at 500 nM after 48 hrs by Annexin V-FITC staining-based flow cytometric analysis (reference value: 2 +/- 6%); assay type: functional
HT-29 [14] = experiment: Induction of apoptosis in human HT-29 cells assessed as viable cells at 1000 nM after 48 hrs by Annexin V-FITC staining-based flow cytometric analysis (reference value: 82 +/- 1%); assay type: functional; settings: HT-29, 48 h, read-out: Activity
HT-29 [15] = experiment: Induction of apoptosis in human HT-29 cells assessed as apoptotic cells at 1000 nM after 48 hrs by Annexin V-FITC staining-based flow cytometric analysis (reference value: 13 +/- 3%); assay type: functional
HT-29 [16] = experiment: Induction of apoptosis in human HT-29 cells assessed as necrotic cells at 1000 nM after 48 hrs by Annexin V-FITC staining-based flow cytometric analysis (reference value: 2 +/- 6%); assay type: functional

IC50 (HT-29 [1]) [nM] | IC50 (MCF7) [nM] | IC50 (HeLa) [nM] | SMILES | IC50 (HEK293) [nM] | viability at 0.0005 µM (HT-29 [2]) [%] | Activity (HT-29 [3]) [%] | Activity (HT-29 [4]) [%] | Activity (HT-29 [5]) [%] | Activity (HT-29 [6]) [%] | Activity (HT-29 [7]) [%] | Activity (HT-29 [8]) [%] | Activity (HT-29 [9]) [%] | Activity (HT-29 [10]) [%] | viability at 0.5 µM (HT-29 [11]) [%] | Activity (HT-29 [12]) [%] | Activity (HT-29 [13]) [%] | viability at 1 µM (HT-29 [14]) [%] | Activity (HT-29 [15]) [%] | Activity (HT-29 [16]) [%]
0.8 | 1.3 | 1.2 | COc1cc2c(c(OC)c1OC)-c1ccc(OC)c(=O)cc1[C@@H](NC(=O)Nc1ccccc1Cl)CC2 | 0.7 | 58 | 41 | 1 | 25 | 46 | 30 | 51 | 38 | 34 | – | – | – | – | – | –
838 | 185 | 304 | CCc1cccc(CC)c1NC(=O)N[C@H]1CCc2cc(OC)c(OC)c(OC)c2-c2ccc(OC)c(=O)cc21 | 801 | – | – | – | – | – | – | – | – | – | 67 | 32 | 1 | – | – | –
1200 | 1200 | 1400 | COc1ccccc1NC(=O)N[C@H]1CCc2cc(OC)c(OC)c(OC)c2-c2ccc(OC)c(=O)cc21 | 1200 | – | – | – | – | – | – | – | – | – | – | – | – | 55 | 44 | 1
